Test results: publication PMC4094378 (European journal of medicinal chemistry, 2014)
“Also recorded” adds a separate entry of the source. Values belong to the molecule of their own block, whether it stands above or below them.

Experiments:
U-937 (lymphoma) cells = conditions: read-out: IC50 U-937; ref [18],[19]; cited from earlier work
[1] = tested on: HeLa (cervical) cancer cells; conditions: read-out: IC50 HeLa (literature); ref [18],[19]; cited from earlier work
[2] = tested on: panel of seven human cancer cell lines; experiment: Antiproliferative activity across the panel of seven cancer cell lines; type: cell-based; conditions: for IC50: Homo sapiens, read-out: IC50 range over the panel of cancer cell lines
How it was run: (§1)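 Jurkat, CEM and SEM cells were grown in RPMI-1640, and HeLa, MCF-7, HT-29 and LoVo in DMEM, each with 10% FBS and penicillin/streptomycin. Wells got 8 × 10^3 cells and were preincubated 18 h at 37 °C in 5% CO2. Test compound from a 10 mM DMSO stock was diluted in medium (final DMSO ≤0.25%) and applied for 72 h. Read-out was MTT. IC50 is the concentration giving 50% inhibition of proliferation, from dose–response curves of ≥3 independent experiments, mean ± SE.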

Bovine brain tubulin = experiment: In vitro inhibition of tubulin polymerization; type: biochemical; conditions: 10 μM purified tubulin, glutamate buffer, 30 °C
How it was run: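 Tubulin was purified from bovine brain. Varying test-compound concentrations were preincubated with the tubulin at 30 °C, then cooled to 0 °C. GTP was added, the mixtures were moved to 0 °C cuvettes in a recording spectrophotometer and warmed to 30 °C, and assembly was followed turbidimetrically.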

Jurkat cells = experiment: Cell growth inhibitory activity; type: cell-based, human; conditions: additional meta-methoxy
How it was run: as §1

LoVo cells = experiment: Cell growth inhibitory activity; type: cell-based, human; conditions: additional meta-methoxy
How it was run: as §1

HeLa cells [3] = experiment: Cell viability; type: cell-based, human; conditions: 2.5 μM, 48 h; BHA 10 μM, TOC 100 μM, NAC 100 μM, GSH 1 mM, DTT 1 mM
HeLa cells [4] = experiment: Intracellular GSH content; type: cell-based, human; conditions: 24 h, concentration-dependent; counteracted by NAC 100 μM
HeLa cells [5] = experiment: Annexin-V/PI apoptosis assay; type: cell-based, human; conditions: 24 h, further increased after 48 h
HeLa cells [6] = experiment: Cell viability with or without pan-caspase inhibitor z-VAD.fmk; type: cell-based, human; conditions: compound 2.5 μM, z-VAD.fmk 100 μM, 48 h
How it was run: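 HeLa cells were exposed for 48 h to test compound with or without the pan-caspase inhibitor, and viability was recorded as a percentage. Data are means ± SEM of three independent experiments. Significance against compound-alone treatment was tested by Student's t-test. Final DMSO was ≤0.25%.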

γH2A.X in HeLa cells = experiment: Western blot of γH2A.X; type: cell-based, human; conditions: 24 or 48 h treatment
How it was run: (§2)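 HeLa cultures were sampled at the indicated times and concentrations, washed twice in 0 °C PBS and lysed 30 min at 0 °C. Lysates were clarified at 15 000 × g (4 °C, 10 min) and protein was measured by BCA. Aliquots of 20 µg were run on 7.5–15% gradient SDS-PAGE and blotted to PVDF. Membranes were blocked at 4 °C, probed 2 h at room temperature with primary antibody, then 60 min with peroxidase-labelled secondary, and developed by ECL. Membranes were reprobed for β-actin as the loading control.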

[7] = tested on: Bcl-2, Bax, Bak, Mcl-1 and Bid in HeLa cells; experiment: Western blot of Bcl-2 family proteins; type: cell-based, human; conditions: for Mcl-1 expression: 2.5 μM, especially at 48 h; for Bid expression: evident after 24 h at the lowest concentration used
How it was run: as §2

[8] = tested on: PBMC not stimulated with PHA; experiment: Cytotoxicity in resting PBMC; type: cell-based, human; conditions: resting PBMC vs lymphoblastic cell lines
How it was run: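 PBMC from healthy donors were isolated on a Lymphoprep gradient, washed, and held overnight at 1.0 × 10^6 cells/mL in RPMI-1640 with 10% FBS. Non-adherent cells were resuspended at 5 × 10^5 cells/mL without PHA, given a range of test-compound concentrations for 72 h, and read by MTT. Values are mean ± SEM of three separate experiments.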

[9] = tested on: microtubule network in HeLa cells; experiment: Immunofluorescence analysis of microtubule network; type: cell-based, human; conditions: 2.5 or 5.0 μM, 24 h, anti-β-tubulin staining
How it was run: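 Untreated HeLa cells served as the control. After 24 h exposure, cells were fixed in cold 4% formaldehyde for 15 min. Staining used mouse monoclonal anti-β-tubulin (1:1000), then an Alexa-conjugated secondary antibody (1:2000), with DAPI (1:10,000) counterstain for nuclei. Cells were imaged by confocal microscopy at 20×.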

HeLa cells [10] = experiment: Flow cytometric analysis of cell cycle distribution; type: cell-based, human; conditions: 24 h; for effect on cell cycle progression: PI, concentration-dependent, reduction in S phase cells
How it was run: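 HeLa cells in exponential growth (2.5 × 10^5) were treated with a range of test-compound concentrations. Cells were collected, fixed in ice-cold 70% ethanol, and lysed in buffer containing RNase A and 0.1% Triton X-100. They were stained with propidium iodide for flow-cytometric DNA content, and the DNA histograms were analysed to give the percentage of cells in each phase.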

HeLa cells [11] = experiment: Mitochondrial membrane potential; type: cell-based, human; conditions: JC-1, time course
HeLa cells [12] = experiment: ROS production by flow cytometry; type: cell-based, human
[13] = tested on: murine leukemia L1210 cells; conditions: read-out: IC50 L1210; ref [21]; cited from earlier work

SMILES: COc1cccc(/C=C/C(=O)Nc2cc(OC)c(OC)c(OC)c2)c1 [1a]
IC50 (U-937 (lymphoma) cells): 3000 nM
IC50 [1]: 11.3 µM

IC50 [2]: 2200 to 21700 nM
SMILES: COc1cc(NC(=O)/C=C/c2cccc(OCc3ccccc3)c2)cc(OC)c1OC [1b, reference compound]
IC50 (U-937 (lymphoma) cells): 1800 nM
fold more potent than 1a ([2]; across seven cell lines): 1.5- to 12 fold

IC50 [2]: 190 to 27300 nM
SMILES: C=C(Br)C(=O)Nc1cccc(/C=C/C(=O)Nc2ccccc2)c1 [4a, N-{3-[(1E)-3-anilino-3-oxoprop-1-en-1-yl]phenyl}-2-bromoacrylamide]

IC50 [2]: 680 to 6500 nM
SMILES: C=C(Br)C(=O)Nc1cccc(/C=C/C(=O)Nc2cccc3ccccc23)c1 [4b, 2-Bromo-N-(3-{(1E)-3-oxo-3-[(naphthalen-1-yl)amino]prop-1-en-1-yl}phenyl)-acrylamide]

SMILES: C=C(Br)C(=O)Nc1cccc(/C=C/C(=O)Nc2cccc(F)c2)c1 [4d, 2-Bromo-N-(3-{(1E)-3-oxo-3-[(3-fluorophenyl)amino]prop-1-en-1-yl}phenyl)-acrylamide]
fold enhancement of antiproliferative activity vs 4c ([2]; fluorine moved para to meta, six of seven cell lines, exception CEM): 4–15 fold

SMILES: C=C(Br)C(=O)Nc1cccc(/C=C/C(=O)Nc2ccc(F)c(F)c2)c1 [4e, 2-Bromo-N-(3-{(1E)-3-oxo-3-[(3,4-difluorophenyl)amino]prop-1-en-1-yl}phenyl)-acrylamide]
Concentration up to which tubulin assembly was not inhibited (Bovine brain tubulin): > 20 µM
fold increase of antiproliferative activity relative to 4c ([2]; additional meta-fluorine, all cancer cell lines): 4–1300 fold

SMILES: C=C(Br)C(=O)Nc1cccc(/C=C/C(=O)Nc2ccc(Cl)cc2)c1 [4f, 2-Bromo-N-(3-{(1E)-3-oxo-3-[(4-chlorophenyl)amino]prop-1-en-1-yl}phenyl)-acrylamide]
fold increase of antiproliferative activity, fluorine to chlorine ([2]; vs 4c): 2–30 fold

SMILES: C=C(Br)C(=O)Nc1cccc(/C=C/C(=O)Nc2ccc(C)cc2)c1 [4g, 2-Bromo-N-(3-{(1E)-3-oxo-3-[(p-tolyl)amino]prop-1-en-1-yl}phenyl)-acrylamide]
fold increase in potency vs 4f ([2]; chlorine replaced by methyl): 2–10 fold

SMILES: C=C(Br)C(=O)Nc1cccc(/C=C/C(=O)NCc2ccc(C)cc2)c1 [4h, 2-Bromo-N-(3-{(1E)-3-[(4-methylbenzyl)amino]-3-oxoprop-1-en-1-yl}phenyl)acrylamide]
fold reduced activity compared with 4g ([2]; cell lines other than HeLa, LoVo and MCF-7): 2 to 7 fold

SMILES: C=C(Br)C(=O)Nc1cccc(/C=C/C(=O)Nc2ccc(OC)cc2)c1 [4i, 2-Bromo-N-(3-{(1E)-3-oxo-3-[(4-methoxyphenyl)amino]prop-1-en-1-yl}phenyl)-acrylamide]
Concentration up to which tubulin assembly was not inhibited (Bovine brain tubulin): > 20 µM
fold increase in antiproliferative activity relative to 4a ([2]; para-methoxy): 7–15 fold

SMILES: C=C(Br)C(=O)Nc1cccc(/C=C/C(=O)Nc2ccc(OC)c(OC)c2)c1 [4m, 2-Bromo-N-(3-{(1E)-3-oxo-3-[(3,4-dimethoxyphenyl)amino]prop-1-en-1-yl}phenyl)-acrylamide]
fold increase in activity vs 4i, Jurkat (Jurkat cells): 2 fold
Concentration up to which tubulin assembly was not inhibited (Bovine brain tubulin): > 20 µM
fold increase in activity vs 4i, LoVo (LoVo cells): 3 fold

IC50 [2]: 18 to 2300 nM
SMILES: C=C(Br)C(=O)Nc1cccc(/C=C/C(=O)Nc2cc(OC)c(OC)c(OC)c2)c1 [4o, 2-Bromo-N-(3-{(1E)-3-oxo-3-[(3,4,5-trimethoxyphenyl)amino]prop-1-en-1-yl}phenyl)-acrylamide]
Concentration up to which tubulin assembly was not inhibited (Bovine brain tubulin): > 20 µM

SMILES: C=C(Br)C(=O)Nc1cccc(/C=C/C(=O)Nc2ccc(N3CCOCC3)cc2)c1 [4p, 2-Bromo-N-(3-{(1E)-3-oxo-3-[(4-morpholinophenyl)amino]prop-1-en-1-yl}phenyl)-acrylamide]
cell viability in the presence of antioxidants (HeLa cells [3]): only the thiol-containing scavengers (NAC, GSH and DTT) significantly increased cell viability
intracellular GSH content (CMFDA fluorescence) (HeLa cells [4]): remarkable decrease; also recorded: substantially reduced CMFDA fluorescence
annexin-V positive cells (HeLa cells [5]): accumulation of annexin-V positive cells
Concentration up to which tubulin assembly was not inhibited (Bovine brain tubulin): > 20 µM
cell viability with z-VAD.fmk (HeLa cells [6]): significantly increased cell viability
γH2A.X expression (γH2A.X in HeLa cells): induced this effect only after 48 h
Bak and Bax expression [7]: remained practically unchanged
Mcl-1 expression [7]: decreased
Bid expression [7]: nearly complete disappearance
fold lower toxicity in resting PBMC respect to Jurkat and CEM [8]: 10–100 fold
effect on microtubule network [9]: not substantially modified
fold enhancement of antiproliferative activity relative to 4a ([2]; morpholin-4-yl, six of seven cell lines, exception CEM): 8–100 fold
effect on cell cycle progression (HeLa cells [10]): significant G2/M arrest

SMILES: C=C(Br)C(=O)Nc1ccc(/C=C/C(=O)Nc2cc(OC)c(OC)c(OC)c2)cc1 [4r]
cell viability in the presence of antioxidants (HeLa cells [3]): only the thiol-containing scavengers (NAC, GSH and DTT) significantly increased cell viability
intracellular GSH content (CMFDA fluorescence) (HeLa cells [4]): substantially reduced CMFDA fluorescence
mitochondrial depolarization, onset time (HeLa cells [11]): ≥ 12 h
annexin-V positive cells (HeLa cells [5]): accumulation of annexin-V positive cells
Concentration up to which tubulin assembly was not inhibited (Bovine brain tubulin): > 20 µM
cell viability with z-VAD.fmk (HeLa cells [6]): significantly increased cell viability
γH2A.X expression (γH2A.X in HeLa cells): induced γH2A.X expression
ROS production, H2DCFDA-positive cells (HeLa cells [12]; 1–6 h, concentration-dependent): early but modest increase
ROS production, HE fluorescence (superoxide anion) (HeLa cells [12]; data not shown): did not detect any increase
Bak and Bax expression [7]: remained practically unchanged
Mcl-1 expression [7]: decreased
Bcl-2 expression ([7]; 24 and 48 h): decreased
Bid expression [7]: nearly complete disappearance
fold lower toxicity in resting PBMC respect to Jurkat and CEM [8]: 10–100 fold
effect on microtubule network [9]: not substantially modified
concentration at which rise in G2/M cells occurs (as low as) (HeLa cells [10]): 2 µM
effect on cell cycle progression (HeLa cells [10]): significant G2/M arrest

IC50 [2]: 2810 to 63100 nM
SMILES: COc1cc(NC(=O)/C=C/c2cccc(N)c2)cc(OC)c1OC [7o, (E)-3-(3-aminophenyl)-N-(3,4,5-trimethoxyphenyl)acryl-amide]
fold less active than 4o ([2]; across seven cell lines): 30–700 fold

SMILES: C=C(Br)C(=O)O [α-bromoacrylic acid]
IC50 [13]: > 120 µM
